Data from ChEMBL document CHEMBL3621107, “Ring fusion strategy for synthesis and lead optimization of sulfur-substituted anthra[1,2-c][1,2,5]thiadiazole-6,11-dione derivatives as promising scaffold of antitumor agents” (Eur J Med Chem, 2015).

How the values were obtained:
UO-31 = experiment: Cytotoxicity against human UO31 cells assessed as cell growth at 10 uM after 48 hrs by SRB assay relative to control; format: functional; conditions: UO-31, 48 h, read-out: Activity
Outline: (§1)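 NCI-60 one-dose screen run by NCI DTP: each cell line exposed to a single 10 µM dose, and percentage growth recorded against untreated growth.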

PC-3 = experiment: Cytotoxicity against human PC3 cells after 48 hrs by SRB assay; format: functional, cell-based; conditions: PC-3, 48 h
Outline: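 Second-stage NCI-60 panel run by the NCI Developmental Therapeutics Program, covering nine tumour subpanels. Five concentrations were tested: 0.01, 0.1, 1, 10 and 100 μM. Percentage growth at each level was plotted against log10 drug concentration. GI50, TGI and LC50 were read from these dose-response curves. Subpanel MID values were divided into the full-panel MID to give selectivity ratios.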

TK-10 = experiment: Cytotoxicity against human TK10 cells assessed as cell growth at 10 uM after 48 hrs by SRB assay relative to control; format: functional; conditions: TK-10, 48 h, read-out: Activity; outline: as §1
DU-145 = experiment: Cytotoxicity against human DU145 cells assessed as cell growth at 10 uM after 48 hrs by SRB assay relative to control; format: functional; conditions: DU-145, 48 h, read-out: Activity
Outline: (§2)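 First-stage NCI-60 screen by the NCI Developmental Therapeutics Program. Each compound was tested once at a single concentration of 10 μM against the 60-cell-line panel. Growth percentage was reported for each cell line.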

OVCAR-5 = experiment: Cytotoxicity against human OVCAR5 cells assessed as cell growth at 10 uM after 48 hrs by SRB assay relative to control; format: functional; conditions: OVCAR-5, 48 h, read-out: Activity
Outline: (§3)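 First-stage NCI DTP one-dose screen against the 60 human tumour cell line panel. Compounds were tested at a single 10 μM level, and results are given as growth percentage.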

SNB-19 = experiment: Cytotoxicity against human SNB19 cells assessed as cell growth at 10 uM after 48 hrs by SRB assay relative to control; format: functional; conditions: SNB-19, 48 h, read-out: Activity; outline: as §1
SN12C = experiment: Cytotoxicity against human SN12C cells assessed as cell growth at 10 uM after 48 hrs by SRB assay relative to control; format: functional; conditions: read-out: Activity; outline: as §3
[1] = Cytotoxicity against human Hs578T cells assessed as cell growth at 10 uM after 48 hrs by SRB assay relative to control; format: functional; conditions: Hs-578T, read-out: Activity; outline: as §2
NCI-H226 = experiment: Cytotoxicity against human NCI-H226 cells assessed as cell growth at 10 uM after 48 hrs by SRB assay relative to control; format: functional; conditions: NCI-H226, 48 h, read-out: Activity; outline: as §3
RXF 393 = experiment: Cytotoxicity against human RXF393 cells assessed as cell growth at 10 uM after 48 hrs by SRB assay relative to control; format: functional; conditions: RXF 393, 48 h, read-out: Activity; outline: as §3
HL-60(TB) = experiment: Cytotoxicity against human HL-60(TB) cells assessed as cell growth at 10 uM after 48 hrs by SRB assay relative to control; format: functional; conditions: HL-60, 48 h, read-out: Activity
Outline: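 NCI Developmental Therapeutics Program 60-cell-line screen, first stage: a single dose of 10 μM against the panel, reported as percentage growth.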

SK-MEL-2 = experiment: Cytotoxicity against human SK-MEL-2 cells assessed as cell growth at 10 uM after 48 hrs by SRB assay relative to control; format: functional; conditions: SK-MEL-2, 48 h, read-out: Activity; outline: as §3
IGROV-1 = experiment: Cytotoxicity against human IGROV1 cells assessed as cell growth at 10 uM after 48 hrs by SRB assay relative to control; format: functional; conditions: IGROV-1, 48 h, read-out: Activity; outline: as §2
SK-OV-3 = experiment: Cytotoxicity against human SKOV3 cells assessed as cell growth at 10 uM after 48 hrs by SRB assay relative to control; format: functional; conditions: SK-OV-3, 48 h, read-out: Activity; outline: as §3
KM12 = experiment: Cytotoxicity against human KM12 cells assessed as cell growth at 10 uM after 48 hrs by SRB assay relative to control; format: functional; conditions: KM12, 48 h, read-out: Activity; outline: as §2
NCI-H460 = experiment: Cytotoxicity against human NCI-H460 cells assessed as cell growth at 10 uM after 48 hrs by SRB assay relative to control; format: functional; conditions: NCI-H460, 48 h, read-out: Activity; outline: as §3
NCI/ADR-RES = experiment: Cytotoxicity against human NCI/ADR-RES cells assessed as cell growth at 10 uM after 48 hrs by SRB assay relative to control; format: functional; conditions: read-out: Activity; outline: as §3
SF-539 = experiment: Cytotoxicity against human SF539 cells assessed as cell growth at 10 uM after 48 hrs by SRB assay relative to control; format: functional; conditions: SF-539, 48 h, read-out: Activity; outline: as §3
BT-549 = experiment: Cytotoxicity against human BT549 cells assessed as cell growth at 10 uM after 48 hrs by SRB assay relative to control; format: functional; conditions: BT-549, 48 h, read-out: Activity; outline: as §2
SK-MEL-28 = experiment: Cytotoxicity against human SK-MEL-28 cells assessed as cell growth at 10 uM after 48 hrs by SRB assay relative to control; format: functional; conditions: SK-MEL-28, 48 h, read-out: Activity; outline: as §3
HT-29 = experiment: Cytotoxicity against human HT-29 cells assessed as cell growth at 10 uM after 48 hrs by SRB assay relative to control; format: functional; conditions: HT-29, 48 h, read-out: Activity; outline: as §2
UACC-62 = experiment: Cytotoxicity against human UACC62 cells assessed as cell growth at 10 uM after 48 hrs by SRB assay relative to control; format: functional; conditions: UACC-62, 48 h, read-out: Activity; outline: as §1
Malme-3M = experiment: Cytotoxicity against human MALME-3M cells assessed as cell growth at 10 uM after 48 hrs by SRB assay relative to control; format: functional; conditions: read-out: Activity; outline: as §2
SNB-75 = experiment: Cytotoxicity against human SNB75 cells assessed as cell growth at 10 uM after 48 hrs by SRB assay relative to control; format: functional; conditions: SNB-75, 48 h, read-out: Activity; outline: as §1
OVCAR-3 = experiment: Cytotoxicity against human OVCAR3 cells assessed as cell growth at 10 uM after 48 hrs by SRB assay relative to control; format: functional; conditions: OVCAR-3, 48 h, read-out: Activity; outline: as §3
COLO 205 = experiment: Cytotoxicity against human COLO205 cells assessed as cell growth at 10 uM after 48 hrs by SRB assay relative to control; format: functional; conditions: COLO 205, 48 h, read-out: Activity; outline: as §2
OVCAR-8 = experiment: Cytotoxicity against human OVCAR8 cells assessed as cell growth at 10 uM after 48 hrs by SRB assay relative to control; format: functional; conditions: OVCAR-8, 48 h, read-out: Activity; outline: as §3
SR = experiment: Cytotoxicity against human SR cells assessed as cell growth at 10 uM after 48 hrs by SRB assay relative to control; format: functional; conditions: read-out: Activity; outline: as §1
K562 = experiment: Cytotoxicity against human K562 cells assessed as cell growth at 10 uM after 48 hrs by SRB assay relative to control; format: functional; conditions: K562, 48 h, read-out: Activity; outline: as §2
MOLT-4 = experiment: Cytotoxicity against human MOLT4 cells assessed as cell growth at 10 uM after 48 hrs by SRB assay relative to control; format: functional; conditions: MOLT-4, 48 h, read-out: Activity; outline: as §3
HCT-116 = experiment: Cytotoxicity against human HCT116 cells assessed as cell growth at 10 uM after 48 hrs by SRB assay relative to control; format: functional; conditions: HCT-116, 48 h, read-out: Activity; outline: as §2

Cc1ccc(Sc2cc3c(c4nsnc24)C(=O)c2ccccc2C3=O)c(C)c1
growth at 10 µM (UO-31): 65.7% | IC50 (PC-3): > 15 µM | growth at 10 µM (TK-10): 127% | growth at 10 µM (DU-145): 110% | growth at 10 µM (OVCAR-5): 106% | growth at 10 µM (SNB-19): 102% | growth at 10 µM (SN12C): 98.7% | growth at 10 µM [1]: 99.1% | growth at 10 µM (NCI-H226): 1.5% | growth at 10 µM (RXF 393): 106% | growth at 10 µM (HL-60(TB)): 99.9% | growth at 10 µM (SK-MEL-2): 98.5% | growth at 10 µM (IGROV-1): 95% | growth at 10 µM (SK-OV-3): 110% | growth at 10 µM (KM12): 96.4% | growth at 10 µM (NCI-H460): 102% | growth at 10 µM (NCI/ADR-RES): 97.8% | growth at 10 µM (SF-539): 100% | growth at 10 µM (BT-549): 94.5% | growth at 10 µM (SK-MEL-28): 119% | growth at 10 µM (HT-29): 101% | growth at 10 µM (UACC-62): 94.5% | growth at 10 µM (Malme-3M): 108% | growth at 10 µM (SNB-75): 76% | growth at 10 µM (OVCAR-3): 105% | growth at 10 µM (COLO 205): 107% | growth at 10 µM (OVCAR-8): 105% | growth at 10 µM (SR): 70.3% | growth at 10 µM (K562): 68% | growth at 10 µM (MOLT-4): 91% | growth at 10 µM (HCT-116): 94.5%
